{"source": "ChEMBL document CHEMBL4422640", "about": "“Design, synthesis and biological evaluation of tetrazole-containing RXRα ligands as anticancer agents” (Eur J Med Chem, 2019)", "key": {"MDA-MB-231": {"test_system": "MDA-MB-231", "assay": "Growth inhibition of human MDA-MB-231 cells after 48 hrs by MTT assay", "assay_type": "functional, cell-based", "details": "MDA-MB-231, 48 h", "method_in_brief": "(§1)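 MDA-MB-231 grown in DMEM, MCF-7 in MEM, each with 10% FBS, 37 °C, 5% CO2. Confluent cells exposed to compound, 0.195–100 μM, for 48 h. Then 2 mg/mL MTT for 4 h at 37 °C, formazan dissolved in DMSO, absorbance read at 490 nm. IC50 values are the mean of three independent experiments.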"}, "MCF7 [1]": {"test_system": "MCF7", "assay": "Growth inhibition of human MCF7 cells after 48 hrs by MTT assay", "assay_type": "functional, cell-based", "details": "MCF7, 48 h", "method_in_brief": "as §1"}, "[2]": {"molecular_target": "T1, Retinoic acid receptor RXR-alpha (Homo sapiens) (UniProt P19793)", "T1 sequence (whole entry)": "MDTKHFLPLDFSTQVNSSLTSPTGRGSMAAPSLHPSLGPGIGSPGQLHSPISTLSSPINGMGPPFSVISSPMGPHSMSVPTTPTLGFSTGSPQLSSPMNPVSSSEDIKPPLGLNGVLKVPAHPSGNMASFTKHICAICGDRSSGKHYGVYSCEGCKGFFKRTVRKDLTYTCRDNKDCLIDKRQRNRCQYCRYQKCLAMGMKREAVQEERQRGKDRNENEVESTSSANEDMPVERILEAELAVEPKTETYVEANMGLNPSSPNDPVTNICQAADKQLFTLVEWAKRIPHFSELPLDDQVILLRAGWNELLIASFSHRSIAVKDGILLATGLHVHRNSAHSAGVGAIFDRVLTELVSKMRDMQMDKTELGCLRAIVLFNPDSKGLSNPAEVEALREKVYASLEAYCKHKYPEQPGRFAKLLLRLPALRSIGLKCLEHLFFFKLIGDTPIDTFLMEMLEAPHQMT", "assay": "Antagonist activity at Gal4-fused human RXRalpha LBD (unknown origin) assessed as inhibition of 9-cis-retinoic acid-induced transactivation at 1 to 50 uM after 18 hrs by cell-based dual luciferase reporter gene assay", "method_in_brief": "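Cells transfected with Gal4 reporter plus Gal4-RXRα/LBD plasmids for 24 h, then treated with compounds at 1, 10 and 50 µM in the presence of 9-cis-RA for 18 h. Firefly luciferase read from lysates, normalized to Renilla. A compound counted as antagonist when inhibition was dose-dependent.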"}, "[3]": {"molecular_target": "T1, Retinoic acid receptor RXR-alpha (Homo sapiens)", "assay": "Inhibition of RXRalpha in human HeLa cells assessed as increase in PARP cleavage at 15 uM after 8 hrs in presence of TNFalpha by Immunoblotting analysis", "assay_type": "cell-based", "method_in_brief": "(§2)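 Cells kept in medium with 0% FBS and treated with compound together with TNF-α (20 ng/mL). Exposure was 8 h for HeLa and 12 h for MCF-7. PARP cleavage read by immunoblot: 10% SDS-PAGE, nitrocellulose, blocking in 5% milk/TBST, HRP secondary antibody, ECL.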"}, "MCF7 [4]": {"test_system": "MCF7", "assay": "Induction of apoptosis in human MCF7 cells assessed as increase in PARP cleavage at 30 uM after 12 hrs in presence of siRNA by Immunoblotting analysis", "assay_type": "functional, cell-based", "method_in_brief": "(§3)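 Cells transfected (Lipofectamine 2000) with control or RXRα siRNA for 48 h. HeLa (MEM, 10% FBS) then given compound at 20 μM for 8 h; MCF-7 (MEM, 10% FBS) given 30 μM for 12 h. Lysates run on 10% SDS-PAGE, transferred to nitrocellulose, probed for PARP cleavage and detected by ECL.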"}, "HeLa": {"test_system": "HeLa", "assay": "Induction of apoptosis in human HeLa cells assessed as increase in PARP cleavage at 20 uM after 8 hrs in presence of RXRalpha siRNA by Immunoblotting analysis", "assay_type": "functional, cell-based", "method_in_brief": "as §3"}, "[5]": {"molecular_target": "T2, Retinoic acid receptor RXR-alpha (Homo sapiens, UniProt P19793)", "T2 sequence (P19793 whole entry)": "T1 sequence (whole entry)", "assay": "Inhibition of 9-cis-retinoic acid competition binding to RXRalpha LBD (unknown origin) by fluorescence quenching method"}, "[6]": {"molecular_target": "T1, Retinoic acid receptor RXR-alpha (Homo sapiens)", "assay": "Inhibition of RXRalpha in human MCF7 cells assessed as increase in PARP cleavage at 30 uM after 12 hrs in presence of TNFalpha by Immunoblotting analysis", "assay_type": "cell-based", "method_in_brief": "as §2"}, "[7]": {"molecular_target": "T1, Retinoic acid receptor RXR-alpha (Homo sapiens)", "assay": "Inhibition of RXRalpha in human MCF7 cells assessed as increase in PARP cleavage after 12 hrs by Immunoblotting analysis", "assay_type": "cell-based", "method_in_brief": "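MCF-7 cells in medium with 0% FBS treated with compounds, with or without TNF-α (20 ng/mL), for 12 h. PARP cleavage read by immunoblot (10% SDS-PAGE, ECL). For the RXRα-dependence check, cells got control or RXRα siRNA for 48 h, then compounds at 30 µM for 12 h.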"}, "[8]": {"molecular_target": "T1, Retinoic acid receptor RXR-alpha (Homo sapiens)", "assay": "Inhibition of RXRalpha in human HeLa cells assessed as increase in PARP cleavage after 8 hrs by Immunoblotting analysis", "assay_type": "cell-based", "method_in_brief": "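HeLa cells in medium with 0% FBS treated with compounds, with or without TNF-α (20 ng/mL), for 8 h. PARP cleavage detected by immunoblot: 10% SDS-PAGE, nitrocellulose, 5% milk/TBST block, ECL detection. For the RXRα-dependence check, cells first got control or RXRα siRNA for 48 h, then compounds at 20 µM for 8 h.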"}}, "note": "Calls of active or inactive are those of the source. The calls are words filed in the database; no cut-off is given here.", "data": [{"smiles": "CC1=C(CCc2nnn[nH]2)c2ccccc2/C1=C\\c1ccc(Cl)cc1", "values": [{"measurement": "IC50", "setting": "MDA-MB-231", "value": 15.2, "unit": "µM"}, {"measurement": "IC50", "setting": "MCF7 [1]", "value": 56.3, "unit": "µM"}]}, {"smiles": "CSc1ccc(/C=C2/C(C)=C(Cc3nnn[nH]3)c3ccccc32)cc1", "values": [{"measurement": "Activity", "setting": "[2]", "value": "Active"}]}, {"smiles": "CC1=C(Cc2nnn[nH]2)c2ccccc2/C1=C\\c1ccccc1C(F)(F)F", "values": [{"measurement": "IC50", "setting": "MDA-MB-231", "value": 40.8, "unit": "µM"}, {"measurement": "IC50", "setting": "MCF7 [1]", "value": 62.3, "unit": "µM"}]}, {"smiles": "CC1=C(CCc2nnn[nH]2)c2ccccc2/C1=C\\c1cccc(Cl)c1", "values": [{"measurement": "IC50", "setting": "MDA-MB-231", "value": 24.7, "unit": "µM"}, {"measurement": "IC50", "setting": "MCF7 [1]", "value": 45.6, "unit": "µM"}]}, {"smiles": "CC1=C(CCc2nnn[nH]2)c2ccccc2/C1=C\\c1ccc(OC(F)(F)F)cc1", "values": [{"measurement": "inhibition", "setting": "[3]", "value": "Active"}, {"measurement": "Activity", "setting": "MCF7 [4]", "value": "inactive"}, {"measurement": "Activity", "setting": "HeLa", "value": "inactive"}, {"measurement": "Kd", "setting": "[5]", "value": 1.59, "unit": "µM"}, {"measurement": "inhibition", "setting": "[6]", "value": "Active"}, {"measurement": "inhibition", "setting": "[7]", "value": "Dose-dependent effect"}, {"measurement": "IC50", "setting": "MDA-MB-231", "value": 8.9, "unit": "µM"}, {"measurement": "inhibition", "setting": "[8]", "value": "Dose-dependent effect"}, {"measurement": "IC50", "setting": "MCF7 [1]", "value": 17.3, "unit": "µM"}]}, {"smiles": "CC1=C(Cc2nnn[nH]2)c2ccccc2/C1=C\\c1cccs1", "values": [{"measurement": "IC50", "setting": "MDA-MB-231", "value": 53.3, "unit": "µM"}, {"measurement": "IC50", "setting": "MCF7 [1]", "value": 124, "unit": "µM"}]}, {"smiles": "CC1=C(CCc2nnn[nH]2)c2ccccc2/C1=C\\c1ccccc1C(F)(F)F", "values": [{"measurement": "Activity", "setting": "[2]", "value": "Active"}]}, {"smiles": "CC1=C(CCc2nnn[nH]2)c2ccccc2/C1=C\\c1ccc(C(F)(F)F)cc1", "values": [{"measurement": "IC50", "setting": "MDA-MB-231", "value": 22.1, "unit": "µM"}, {"measurement": "IC50", "setting": "MCF7 [1]", "value": 39.4, "unit": "µM"}]}, {"smiles": "COc1ccc(/C=C2/C(C)=C(CCc3nnn[nH]3)c3ccccc32)cc1", "values": [{"measurement": "Activity", "setting": "[2]", "value": "Active"}]}, {"smiles": "CSc1ccc(/C=C2/C(C)=C(CCc3nnn[nH]3)c3ccccc32)cc1", "values": [{"measurement": "Activity", "setting": "[2]", "value": "Active"}]}, {"smiles": "CC1=C(Cc2nnn[nH]2)c2ccccc2/C1=C\\c1ccc(C(C)(C)C)cc1", "values": [{"measurement": "IC50", "setting": "MDA-MB-231", "value": 14.3, "unit": "µM"}, {"measurement": "IC50", "setting": "MCF7 [1]", "value": 38.4, "unit": "µM"}]}, {"smiles": "CC1=C(CCc2nnn[nH]2)c2ccccc2/C1=C\\c1cccc2ccccc12", "values": [{"measurement": "inhibition", "setting": "[7]", "value": "Dose-dependent effect"}, {"measurement": "inhibition", "setting": "[8]", "value": "Dose-dependent effect"}, {"measurement": "Activity", "setting": "[2]", "value": "Active"}]}, {"smiles": "CC1=C(Cc2nnn[nH]2)c2ccccc2/C1=C\\c1ccc(OC(F)(F)F)cc1", "values": [{"measurement": "Activity", "setting": "[2]", "value": "Active"}]}, {"smiles": "CC1=C(CCc2nnn[nH]2)c2ccccc2/C1=C\\c1cccc(C(F)(F)F)c1", "values": [{"measurement": "IC50", "setting": "MDA-MB-231", "value": 15.6, "unit": "µM"}, {"measurement": "IC50", "setting": "MCF7 [1]", "value": 28.8, "unit": "µM"}]}, {"smiles": "CC1=C(CCc2nnn[nH]2)c2ccccc2/C1=C\\c1ccc(C(C)(C)C)cc1", "values": [{"measurement": "IC50", "setting": "MDA-MB-231", "value": 12.5, "unit": "µM"}, {"measurement": "IC50", "setting": "MCF7 [1]", "value": 31.1, "unit": "µM"}]}, {"smiles": "CC(C)c1ccc(/C=C2/C=C(CC(=O)NO)c3cc(F)ccc32)cc1", "values": [{"measurement": "inhibition", "setting": "[3]", "value": "Active"}, {"measurement": "Activity", "setting": "MCF7 [4]", "value": "inactive"}, {"measurement": "Activity", "setting": "HeLa", "value": "inactive"}, {"measurement": "Kd", "setting": "[5]", "value": 1.13, "unit": "µM"}, {"measurement": "inhibition", "setting": "[6]", "value": "Active"}, {"measurement": "IC50", "setting": "MDA-MB-231", "value": 5, "unit": "µM"}, {"measurement": "IC50", "setting": "MCF7 [1]", "value": 20.8, "unit": "µM"}]}, {"smiles": "CC(C)c1ccc(/C=C2\\C=C(CCc3nnn[nH]3)c3ccccc32)cc1", "values": [{"measurement": "IC50", "setting": "MDA-MB-231", "value": 15.6, "unit": "µM"}, {"measurement": "IC50", "setting": "MCF7 [1]", "value": 41.8, "unit": "µM"}]}, {"smiles": "CC1=C(CCc2nnn[nH]2)c2ccccc2/C1=C\\c1ccccc1Cl", "values": [{"measurement": "Activity", "setting": "[2]", "value": "Active"}]}, {"smiles": "COc1ccc(/C=C2\\C=C(Cc3nnn[nH]3)c3ccccc32)cc1", "values": [{"measurement": "Activity", "setting": "[2]", "value": "Active"}]}, {"smiles": "CC1=C(Cc2noc(=O)[nH]2)c2ccccc2/C1=C\\c1ccc(C(C)C)cc1", "values": [{"measurement": "IC50", "setting": "MDA-MB-231", "value": 9.04, "unit": "µM"}, {"measurement": "IC50", "setting": "MCF7 [1]", "value": 23.8, "unit": "µM"}]}, {"smiles": "CC1=C(Cc2nnn[nH]2)c2ccccc2/C1=C\\c1cccc(C(F)(F)F)c1", "values": [{"measurement": "Activity", "setting": "[2]", "value": "Active"}]}, {"smiles": "CC1=C(CCc2nnn[nH]2)c2ccccc2/C1=C\\c1ccc(C(C)C)cc1", "values": [{"measurement": "IC50", "setting": "MDA-MB-231", "value": 12.3, "unit": "µM"}, {"measurement": "IC50", "setting": "MCF7 [1]", "value": 27, "unit": "µM"}]}, {"smiles": "CC1=C(CC(=O)O)c2cc(F)ccc2/C1=C\\c1ccc(C(C)C)cc1", "values": [{"measurement": "Kd", "setting": "[5]", "value": 2.38, "unit": "µM"}]}, {"smiles": "CC(C)c1ccc(/C=C2\\C=C(Cc3nnn[nH]3)c3ccccc32)cc1", "values": [{"measurement": "Activity", "setting": "[2]", "value": "Active"}]}, {"smiles": "CC1=C(Cc2nnn[nH]2)c2ccccc2/C1=C\\c1ccc(C(F)(F)F)cc1", "values": [{"measurement": "Activity", "setting": "[2]", "value": "Active"}]}, {"smiles": "COc1ccc(/C=C2/C(C)=C(Cc3nnn[nH]3)c3ccccc32)cc1", "values": [{"measurement": "IC50", "setting": "MDA-MB-231", "value": 25.7, "unit": "µM"}, {"measurement": "IC50", "setting": "MCF7 [1]", "value": 104, "unit": "µM"}]}, {"smiles": "CC1=C(Cc2nnn[nH]2)c2ccccc2/C1=C\\c1ccc(C(C)C)cc1", "values": [{"measurement": "IC50", "setting": "MDA-MB-231", "value": 8.48, "unit": "µM"}, {"measurement": "IC50", "setting": "MCF7 [1]", "value": 27.6, "unit": "µM"}]}]}
